Source: PubChem
This is a sample that favours compounds with a hit; in the whole collection about 2.1% have one here.
Runt-SMMHC FRET: Runt domain-CBFb-SMMHC interaction inhibition; Q01196+Q13951; Cerulean-Runt/Venus-CBFb-SMMHC FRET ratio 530/480, 1 h; inhibition, % at 20 µM; actives 0.74% (n = 220,000);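 active means mean inhibition across duplicate retests at 20 µM reaching about 50%, limit read from the data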;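 further: 0% = DMSO wells and 100% = wells with excess untagged CBFb-SMMHC; inhibitors lower the FRET ratio by blocking Runt binding to CBFb-SMMHC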
m-calpain inh: blocks pig calpain II enzyme activity; purified calpain II, fluorogenic peptide substrate, 30 min; inhibition, % at 16 µM; actives 0.37% (n = 220,000);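 active means inhibition above about 50%, limit read from the data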
FAS-TE inh: FAS thioesterase (human) inhibition. actives 0.67% (n = 360,000). recombinant FAS-TE, OMFH fluorogenic substrate, fluorescence endpoint. AID 602261. inhibition, % at 15 µM;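 active means compounds whose normalised, plate-corrected inhibition of enzyme fluorescence in the single-dose primary screen is 50% or more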;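 further: 0% = DMSO with enzyme and 100% = substrate without enzyme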
RanGTP-Imp inh: disruptors of Ran-importin-beta complex formation – biochemical, FRET, CFP-Ran, YFP-importin-beta, homogeneous, primary screen | actives 1.1% (n = 300,000) | AID 2216 | cell-free CFP-Ran/YFP-importin-beta FRET ratio | inhibition, % (concentration not given with the values);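 active means more than half of the replicate wells show a fall in the fluorescence ratio signal beyond about 16%, limit read from the data, passing the limit was not always enough; inconclusive means exactly half of the replicate wells pass the set limit; inactive means fewer than half of replicates pass the limit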;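 further: 0% = DMSO wells and 100% = Ran loaded with GDP instead of GTP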
Runt-CBFb FRET: inhibitors of human RUNX1 Runt domain binding to CBFb | Cerulean-Runt/Venus-CBFb FRET ratio 530/480, 1 h | inhibition, % at 20 µM | actives 0.46% (n = 220,000);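 active means inhibition over about 50% at 20 µM in the single-dose screen, limit read from the data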;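 further: 0% = DMSO wells and 100% = excess unlabeled CBFb competitor control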
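Assay system: Cerulean-tagged RUNX1 Runt domain (FRET donor) fusion protein / Amount: 100 nM each of Venus-CBFb and Cerulean-Runt domain / Medium: Tris buffer pH 7.5 with salts and BSA / Also added: Venus-CBFb 100 nM / Schedule: 1 h complex formation plus 1 h compound treatment, room temperature / Signal: FRET fluorescence / Read-out: loss of energy transfer signal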
FAS-TE inh conf: confirmation of human fatty acid synthase thioesterase inhibitors; AID 624325; actives 45% (n = 2,300); inhibition, % at 15 µM; shares compounds with FAS-TE inh; recombinant FAS-TE, OMFH fluorogenic substrate, fluorescence;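 active means compounds inhibiting the enzyme by at least 50% at 15 µM in any one of the replicates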;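 further: 0% = enzyme with DMSO only and 100% = wells lacking enzyme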
* hit, by the source's call; ? = inconclusive; . = no result given.

SMILES	Runt-SMMHC FRET	m-calpain inh	FAS-TE inh	RanGTP-Imp inh	Runt-CBFb FRET	FAS-TE inh conf
O=S(=O)(Oc1ccccc1/C=N/n1cnnc1)c1ccccc1	4.2	-3.8	-8.7	1.3	3.2	.
COc1ccc(N2CCN(S(=O)(=O)CCNC(=O)C3CC(=O)N(c4ccccc4)C3)CC2)cc1 (stereo unspecified)	.	.	-5.4	-0.8	.	.
COC(=O)c1cc(-c2ccccc2)n[nH]1	2.0	-17.7	-4.2	-2.5	2.2	.
C/C(=N\OCC(=O)OCC(=O)N(C)c1ccccc1)c1ccc2c(c1)OCO2	.	.	5.6	.	.	.
Cc1ccccc1CS(=O)(=O)c1nnc([C@H](CC(C)C)NC(=O)OC(C)(C)C)o1	0.3	21.9	51.7*	-3.9	-3.3	54.7*
CC(C)COc1ccc(C(=O)N/C(=C\c2cccc([N+](=O)[O-])c2)C(=O)O)cc1	-2.3	0.2	62.2*	7.1	-3.0	76.7*
Cc1onc(-c2ccccc2)c1C(=O)n1nnc2ccccc21	-1.3	13.2	52.3*	-0.4	1.4	51.3*
CC(c1c(O)c2ccccc2[nH]c1=O)C1(C)CCC(O)C(C)(C)O1 (stereo unspecified)	0.9	25.4	-7.2	-0.9	-1.3	.
Cc1cc(C)cc(NC(=S)N=Nc2c(O)n(C)c3ccc(S(=O)(=O)N4CCOCC4)cc23)c1	-7.0	-21.4	61.0*	-3.2	-1.1	5.9
CCc1ccc([C@H]2[C@@H]3C(=O)C[C@@H]4C(=O)N(C5CCCCC5)C(=O)[C@@H]4[C@@H]3CN2S(=O)(=O)c2ccc(C)cc2)cc1	.	.	72.5*	.	.	19.1
Cc1nc2ccc([N+](=O)[O-])cc2c(=O)n1Cc1ccc(F)cc1	.	.	70.9*	-0.1	.	75.1*
Cc1ccc(S(=O)(=O)N2CCCCC2)cc1NC(=O)CSc1ncccn1	.	.	-0.4	.	.	.
N#Cc1cc2sc3nc4ccccc4n3c2cc1C#N	0.8	-44.3	.	1.6	-0.9	.
Cc1c(C(=O)Nc2cccc(Cl)c2)oc2ccc(S(=O)(=O)N3CCC4(CC3)OCCO4)cc12	-7.7	-179.2	65.6*	1.1	-4.3	1.0
Cc1c(C)c2ccc(OCC(=O)N(C)C3CCS(=O)(=O)C3)c(C)c2oc1=O (stereo unspecified)	.	.	-5.1	-0.2	.	.
CCOCCCn1c(SCC(=O)NCc2ccc3c(c2)OCO3)nc2ccccc2c1=O	-1.2	-21.1	6.0	-1.8	-4.6	.
OCC[C@@H]1C[C@H](O)[C@@H](O)[C@@]2(CCCc3ccccc3O2)O1	.	.	-4.0	4.3	.	.
Cc1cccc(C)c1NC(=O)CN1C(=O)S/C(=C\c2cccn2-c2cccc(C(=O)O)c2)C1=O	0.9	-26.9	2.5	0.9	0.3	.
COc1cccc(NC(=O)CN(C)C(=O)Cn2c(=O)oc3ccccc32)c1	.	.	-4.3	2.5	.	.
O=C(CSc1ccc([N+](=O)[O-])cn1)Nc1ccc2c(c1)OCO2	.	.	86.1*	-3.1	.	56.6*
Cc1cccc(C)c1NC(=S)N=Nc1c(O)n(C)c2ccc(S(=O)(=O)N3CCOCC3)cc12	0.9	-58.8	76.4*	-2.8	0.9	31.4
Cc1cccc([C@@H]2[C@@H]3C(=O)N(Cc4ccccc4)C(=O)[C@@H]3[C@]3(Cc4ccccc4)C(=O)N(c4cccc(F)c4)C(=O)N23)c1	.	.	91.7*	-0.6	.	17.2
CC1(C)CC2CC(C)(CN2S(=O)(=O)c2ccc(C(=O)Nc3cc(S(=O)(=O)N4CCOCC4)ccc3Cl)cc2)C1 (stereo unspecified)	4.8	-61.5	76.4*	-5.1	-36.0	22.9
O=C(CN1CCCCCC1)Nc1cccc([N+](=O)[O-])c1	-1.7	33.7	-4.0	-1.0	-1.0	.
CCOC(=O)C1=CN(Cc2cccc(Br)c2)S(=O)(=O)N(CC)C1C (stereo unspecified)	.	.	23.9	.	.	.
SMILES	Runt-SMMHC FRET	m-calpain inh	FAS-TE inh	RanGTP-Imp inh	Runt-CBFb FRET	FAS-TE inh conf
COc1ccc(CN(CCC(c2ccccc2)c2ccc(OC(C)C)cc2)C(=O)CCl)cc1OC (stereo unspecified)	-7.0	13.8	51.7*	-1.9	-13.5	4.3
Cc1ccc(C(C(=O)NCc2ccccc2)N(Cc2cccs2)C(=O)c2ccc3c(c2)OCCO3)cc1 (stereo unspecified)	2.2	-58.6	51.1*	0.3	-2.0	31.9
CC1CCN(S(=O)(=O)c2ccc3c(c2)N(CC(=O)NCCCN2C(C)CCCC2C)C(=O)CO3)CC1 (stereo unspecified)	.	.	-7.8	?	.	.
COc1ccc2ccccc2c1/C=N/NC(=S)Nc1cc(S(=O)(=O)N2CCOCC2)ccc1N1CCOCC1	4.6	-90.9	91.6*	1.5	-5.5	27.0
Cc1cccc(NC(=O)CSc2nc3c(oc4ccccc43)c(=O)n2-c2ccccc2)c1	-0.9	-47.5	57.2*	0.9	-3.3	34.7*
CCS(=O)(=O)c1ccc(-c2csc(-c3ccccc3Cl)n2)c(Cl)c1Cl	-6.3	11.8	72.3*	3.1	0.3	11.1
O=C(CCNC(=O)c1ccc([N+](=O)[O-])cc1)NCCc1ccccc1	.	.	59.7*	-1.8	.	46.5*
CC(=O)c1cccc(-c2ccnc3c2CC(C(=O)Nc2ccc(F)c(Cl)c2)O3)c1 (stereo unspecified)	.	.	60.5*	.	.	58.0*
CN(C)S(=O)(=O)c1ccc2c(c1)C(=O)c1cc(S(=O)(=O)N(C)C)ccc1CC2	.	.	78.9*	.	.	93.6*
O=S(=O)(/N=C(/Sc1ccccc1)c1ccccc1)c1ccccc1	12.2	-23.8	56.8*	4.6	15.2	31.6
COc1ccc(C(C)=O)c(Oc2ccc(S(=O)(=O)N3CCOCC3)cn2)c1	.	.	-6.2	.	.	.
O=C(CC1C[C@H](C(=O)N2CCOCC2)[C@@]2(CCC3CCCC3)c3[nH]c4ccccc4c3CCN2C1=O)NCCN1CCOCC1 (stereo partly specified)	.	.	76.2*	.	.	87.4*
Cc1cccc([C@@H]2[C@@H]3C(=O)N(Cc4ccccc4)C(=O)[C@@H]3[C@]3(CC(C)C)C(=O)N(c4cccc(F)c4)C(=O)N23)c1	.	.	71.9*	2.4	.	25.9
Cc1c(Cl)ccc2c1NC(=O)[C@]21N[C@@H](Cc2ccccc2)[C@H]2C(=O)N(c3ccc(F)cc3)C(=O)[C@H]21	-0.7	-169.8	76.3*	0.9	-2.5	19.8
COc1cc2cc(CN(Cc3cccs3)C(=S)Nc3ccc(C)cc3)c(=O)[nH]c2cc1OC	-13.8	-47.7	76.2*	0.6	-1.3	24.0
N#CCCN(Cc1ccccc1)S(=O)(=O)c1cccs1	.	.	-2.5	-1.0	.	.
